SUMO Mot1 rescue: inhibitors of SUMOylation pathway: yeast Mot1-301 growth rescue; S. cerevisiae Mot1-301 growth rescue, ATP luminescence, 38.5C; percent above DMSO median, 100 means doubled; AID 2716; 320,000 tested, 1% active; growth rescue, % at 18.8 µM;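 active = every valid replicate shows activation above 250% relative to neutral control wells; inactive = the rest, any valid replicate at or below 250%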;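 also: OY570 slx delta 5 strain wells were the positive control but not used for scaling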
KCNQ1 act: potentiates or activates the human KCNQ1 potassium channel. P51787. CHO-K1 KCNQ1, thallium flux FluxOR fluorescence; hits give high values. B-score at 10 µM. 310,000 tested, 0.35% active;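 active = fluorescence ratio B-score, a plate-corrected score, at least three library SD, with initial intensity B-score within 5 SD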
Target sequence (P51787 whole entry, looked up): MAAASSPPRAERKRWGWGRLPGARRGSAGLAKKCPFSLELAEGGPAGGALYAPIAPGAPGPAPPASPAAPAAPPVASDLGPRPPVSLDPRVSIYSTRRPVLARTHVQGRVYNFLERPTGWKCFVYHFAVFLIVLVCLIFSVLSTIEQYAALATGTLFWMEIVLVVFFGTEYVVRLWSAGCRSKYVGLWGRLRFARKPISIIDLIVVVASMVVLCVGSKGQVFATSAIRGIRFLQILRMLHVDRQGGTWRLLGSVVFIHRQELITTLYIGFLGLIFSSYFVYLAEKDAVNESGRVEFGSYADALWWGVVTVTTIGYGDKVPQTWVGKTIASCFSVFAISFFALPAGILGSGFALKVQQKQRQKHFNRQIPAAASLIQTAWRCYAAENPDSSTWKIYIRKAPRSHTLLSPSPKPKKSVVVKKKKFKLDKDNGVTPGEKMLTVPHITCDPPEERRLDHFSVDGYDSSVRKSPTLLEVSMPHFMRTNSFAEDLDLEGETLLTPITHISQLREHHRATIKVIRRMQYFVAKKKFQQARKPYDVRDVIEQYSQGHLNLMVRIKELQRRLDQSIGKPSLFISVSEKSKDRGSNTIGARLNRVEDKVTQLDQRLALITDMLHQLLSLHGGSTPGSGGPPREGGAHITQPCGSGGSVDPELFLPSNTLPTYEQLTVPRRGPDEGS
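assay system = KCNQ1-transfected CHO-K1 cells | medium = assay buffer with matched DMSO | probe or stimulus = depolarizing K+/Tl+ stimulus, K2SO4 and Tl2SO4 each 12.5 mM in 5x stock | dosing = single dose | incubation = dye 90 min, compound 20 min, room temperature | detection = kinetic FluxOR fluorescence, 10 s baseline plus 110 s post-stimulus | evaluation = ratio B score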
KCNQ1 block: inhibitors of human KCNQ1 potassium channel; 310,000 tested, 1.3% active; CHO-K1 KCNQ1, FluxOR thallium flux fluorescence; hits give high values; B-score at 10 µM; P51787;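 active = compounds whose thallium flux B-score, printed positive for inhibition, exceeds three library SD while starting fluorescence stays within three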;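 also: channel opened by potassium depolarization with thallium stimulus after 20 min compound exposure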
hERG rescue: shields human hERG channel from block by proarrhythmic agents. AID 1511. 310,000 tested, 0.51% active. CHO-hERG, FluxOR thallium flux, dofetilide IC70 present. activation (rescue from dofetilide block), less the hit threshold, % at 10 µM. Q12809;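 active = activation above the mean of controls blocked by dofetilide plus 5 SD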;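 also: thallium influx through hERG after potassium depolarization seen as dye fluorescence rise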
Cl transport mod: modulators of human KCC2 chloride dependent transport; B-score of Tl+ flux slope (higher = more flux/activation; lower = inhibition) at 10 µM; KCC2 cells, thallium flux FluoZin-2 fluorescence; AID 1456; 190,000 tested, 2.2% active;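 active = thallium flux slope and its plate-corrected score both differing from the plate sample mean at a set confidence after two filtering rounds, in either direction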;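 also: slope of fluorescence scaled to starting intensity during 10 to 20 s after thallium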
AI-2 QS mod: modulates the Vibrio harveyi AI-2 quorum sensing system | Vibrio harveyi JMH597 AI-2 luminescence/OD600 ratio, 9 h; hits give low values; strain lacks LuxN and CqsS sensors; 0 = neutral-control median | activity change, % at 7.5 µM | 300,000 tested, 0.4% active | AID 2094; in the data active = activity change below about -75%, passing the limit was not always enough; inconclusive = no clear call, values can overlap the other calls;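 also: luminescence divided by OD600 gain over 9 h not by final OD600 alone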
JMH597 growth: retest Vibrio harveyi JMH597 growth inhibition | shares compounds with AI-2 QS mod | OD600 absorbance, 9 h; lacks LuxN and CqsS sensors | growth inhibition, % at 7.5 µM | 750 tested, 1% active | AID 2726;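 active = every replicate shows growth inhibition above 50%; inconclusive = at least half, but not all, replicates pass that cutoff; inactive = fewer than half of replicates pass it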
BB721 const-QS lum: retest counter-screen: BB721 constitutive quorum sensing luminescence decrease. shares compounds with AI-2 QS mod. Vibrio harveyi BB721 luminescence, 9 h. inhibition, % at 7.5 µM. 750 tested, 95% active;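 active = inhibition above about 80% in every replicate, not just on average, limit read from the data; inconclusive = at least half of replicates past the limit, but not all; inactive = fewer than half of replicates past the limit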
BB721 growth rt: retest Vibrio harveyi BB721 growth inhibition; shares compounds with AI-2 QS mod; OD600 absorbance, 9 h; growth inhibition, % at 7.5 µM; 750 tested, 3% active; AID 2728;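 active = every replicate shows growth inhibition above 50%; inconclusive = at least half but not all replicates above 50% inhibition; inactive = under half of replicates above 50% inhibition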
AI-2 QS JMH597: Vibrio harveyi AI-2 signaling luminescence modulation – JMH597 strain, confirmation; inhibition, % at 7.5 µM; AID 2736; 750 tested, 97% active; shares compounds with AI-2 QS mod; Vibrio harveyi JMH597 AI-2 quorum sensing luminescence, 9 h; luxN and CqsS knockout, AI-2 only;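 active = every replicate shows more than 75% inhibition of signal versus neutral control wells; inconclusive = half to three quarters of replicates exceed 75% inhibition; inactive = fewer than half of replicates exceed 75% inhibition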
Active calls of the source: *; i = inactive; ? = inconclusive; . = not tested or not shown. Only some compounds are listed: those with a hit (about 4.2% of all), similar ones and a draw of the others.

SMILES	SUMO Mot1 rescue	KCNQ1 act	KCNQ1 block	hERG rescue	Cl transport mod	AI-2 QS mod	JMH597 growth	BB721 const-QS lum	BB721 growth rt	AI-2 QS JMH597
Cc1nn(CC(=O)Nc2cccnc2)c(=O)c2ccccc12	3	i	i	-12	0.015	-95*	-1	98*	-9	99*
N#CC(c1ccccc1)c1ccc2c(C(F)(F)F)cc(C(F)(F)F)nc2n1 (stereo not given)	.	i	i	-1	1.7	33	.	.	.	.
O=S(=O)(c1ccc2ccccc2c1)N1CCN(C(=S)Nc2ccccc2F)CC1	-5	i	i	-7	-0.44	-97*	25	100*	-25	100*
O=C(O)c1ccc(NCc2cccc(Br)c2)cc1	-3	i	i	-4	-0.61	-91*	28	98*	?	98*
CCCn1c(-c2ccncc2)n[nH]c1=S	6	i	i	-2	.	11	.	.	.	.
COc1ccc(NC(=O)CN2C(=O)C(C)SC(C)C2=O)cc1 (stereo not given)	-2	i	i	-4	-0.32	-28	.	.	.	.
CC(C)(C)C(=O)NCCN1CCN(C(=O)C(C)(C)C)CC1	-8	i	i	-9	-0.3	3	.	.	.	.
Nc1cccc(C(=O)Nc2cccc3ncccc23)c1	351	i	i	-8	.	?	2	5	17	-3
CCC(C)[C@H](N)C(=O)NC[C@H]1CC[C@H](C(=O)N[C@@H](Cc2ccccc2)C(=O)O)CC1 (stereo not given in full)	-9	i	i	-7	.	28	.	.	.	.
COc1ccc(C2(C)NC(=O)N(CC(=O)Nc3ccc(S(=O)(=O)N4CCCC4)cc3)C2=O)cc1 (stereo not given)	4	i	i	-9	0.18	-90*	-31	89*	-11	94*
O=C(CS(=O)(=O)Cc1ccccc1)NCc1ccccc1Cl	32	i	i	-13	.	23	.	.	.	.
Oc1ccc(-n2nnnc2SCc2ccccc2Br)cc1	-6	i	i	-7	.	?	12	81*	1	87*
CN1CC(=O)N(CC(=O)Nc2ccc(Cl)c(C(F)(F)F)c2)C1=O	3	i	i	4.6*	-1.1	-96*	19	99*	13	99*
CN(C)CCCN(C(=O)c1ccc2c(c1)CCCC2)c1nc2ccc(F)cc2s1	-12	i	i	-21	-0.0019	-13	.	.	.	.
O=C(CN1C(=O)c2ccccc2S1(=O)=O)Nc1ccc(S(=O)(=O)N2CCCC2)cc1	62	i	i	-11	2.2	-95*	13	98*	29	98*
O=C(/C=C/Sc1ccccc1)c1ccccc1	41	i	i	-11	0.59	-92*	10	98*	47	98*
CCC(C(=O)N1CCN(C(=O)c2ccco2)CC1)n1sc2ccccc2c1=O (stereo not given)	-3	i	i	-7	.	7	.	.	.	.
c1ccc(Oc2cc(-c3ccccc3)ncn2)cc1	-5	i	i	-5	0.049	-93*	11	98*	10	98*
Cc1ccc(NC(=O)c2ccc([N+](=O)[O-])s2)cc1S(=O)(=O)N1CCOCC1	-2	.	.	.	.	.	.	.	.	.
O=C(c1ccc(COc2ccc(Cl)cc2)o1)N1CCN(Cc2ccc3c(c2)OCO3)CC1	402*	i	i	-17	.	-97*	133*	100*	111*	100*
CCC1(c2ccccc2)NC(=O)N(CC(=O)NCc2ccc(C)cc2)C1=O (stereo not given)	9	i	i	-3	.	-91*	-13	94*	-31	97*
N/C(Cc1cccs1)=N\OC(=O)COc1ccc(Br)cc1Cl	9	i	i	-2	-0.53	3	.	.	.	.
COCCN(Cc1cc2cc(C)ccc2nc1Cl)C(=O)Nc1ccccc1OC	2	i	i	-8	0.39	19	.	.	.	.
Cc1cc(NS(=O)(=O)c2ccc(C(C)C)cc2)no1	1	i	i	-5	.	-86*	39	87*	3	100*
CCCCc1nnc(NC(=O)Cn2cnc3ccccc3c2=O)s1	.	i	i	-7	0.61	-95*	32	99*	27	99*
SMILES	SUMO Mot1 rescue	KCNQ1 act	KCNQ1 block	hERG rescue	Cl transport mod	AI-2 QS mod	JMH597 growth	BB721 const-QS lum	BB721 growth rt	AI-2 QS JMH597
COc1ccc2c(c1)[C@H]1[C@H](CO2)[C@H](c2ccccc2)[C@]2(C)C(=O)Nc3cc(OC)c(OC)cc3C(=O)N12	18	.	.	.	.	.	.	.	.	.
Cc1ccccc1-n1c(-c2ccc(Br)o2)n[nH]c1=S	2	i	i	-4	.	0	.	.	.	.
O=C(C#Cc1ccccc1)NCc1ccccc1F	-17	i	i	-1	.	-85*	16	94*	15	95*
COc1ccc(CCNC(=O)c2cc(-c3ccncc3)nc3ccc(S(=O)(=O)N4CCOCC4)cc23)cc1OC	207	i	i	-9	.	4	.	.	.	.
CCCN(CCC)CC(O)CN1C(=O)N(CN2C(=O)N(CC(O)CN(CCC)CCC)C(=O)C2(C)C)C(C)(C)C1=O (stereo not given)	270	i	i	-6	-0.3	3	.	.	.	.
Cc1ccccc1NC(=O)CCN1C(=O)c2ccccc2C1=O	18	i	i	-8	.	-6	.	.	.	.
COc1ccc(CNc2ccc(C(=O)O)cc2)cc1	-9	i	i	-13	-0.79	-95*	18	99*	-3	99*
O=S(=O)(NCCSCc1c(Cl)cccc1Cl)c1ccc2c(c1)OCCO2	-19	i	i	-14	-0.5	3	.	.	.	.
CC(C)NC(=O)c1ccc2c(=O)n(C3CCCC3)c(=S)[nH]c2c1	3	i	i	-7	1.3	7	.	.	.	.
N#Cc1nc(-c2cccs2)oc1NCc1ccc2c(c1)OCO2	-11	i	i	-6	0.11	-85*	32	94*	32	96*
CCOc1ccc(NC(=O)C2CCN(S(=O)(=O)c3cccnc3)CC2)cc1	1	i	i	-5	0.2	-86*	20	95*	14	97*
CCC1(c2ccccc2)NC(=O)N(CC(=O)Nc2ccc(OC)nc2)C1=O (stereo not given)	-11	i	i	-28	.	-88*	2	90*	0	94*
COc1cccc(OCc2nc(-c3ccc(Br)o3)no2)c1	.	i	i	-13	.	-83*	39	96*	-1	97*
O=C(/C=C/Sc1ccccc1)c1ccc(Cl)cc1	-4	i	i	-9	-0.093	-53	.	.	.	.
O=C(Cn1nnc2ccccc2c1=O)Nc1ccc2c(c1)CCC2	-5	i	i	-1	-0.99	-94*	-15	99*	-29	99*

High-throughput results (PubChem BioAssay)
